Assay outcomes from PubChem.
Rows were chosen to be rich in hits. Some 3.7% of all compounds tested hit in one or more screens of this group.
KCNQ1 block: inhibitors of human KCNQ1 channel, primary screen, cell-based, thallium flux, high-throughput; 1.3% of 310,000 active; CHO-K1 KCNQ1, FluxOR thallium flux fluorescence; hits give high values; B-score at 10 µM; Potassium voltage-gated channel subfamily KQT member 1 (Homo sapiens), P51787;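 active = compounds whose thallium flux B-score, printed positive for inhibition, exceeds three library SD while starting fluorescence stays within three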;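 note: channel opened by potassium depolarization with thallium stimulus after 20 min compound exposure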
KCNQ1 act: potentiators or activators of KCNQ1 channel, primary screen, cell-based, thallium flux, high-throughput. AID 2648, 2010. Potassium voltage-gated channel subfamily KQT member 1 (Homo sapiens), P51787. 0.35% of 310,000 active. CHO-K1 KCNQ1, thallium flux FluxOR fluorescence; hits give high values. B-score at 10 µM;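 active = fluorescence ratio B-score, a plate-corrected score, at least three library SD, with initial intensity B-score within 5 SD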
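assay system = CHO-K1 cells stably expressing KCNQ1 | medium = assay buffer, equal DMSO in all wells | timing = 37 °C overnight plating, 90-min dark dye load, 20-min compound pretreatment | measured by = kinetic FluxOR thallium fluorescence, 10-s 1-Hz baseline, 110-s post-stimulus read | measure = fluorescence change relative to baseline, converted to B score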
KCNK3 block: human KCNK3 channel inhibitors, primary screen, CHO cells, FluxOR thallium flux, B-score. Potassium channel subfamily K member 3 (Homo sapiens), O14649. 0.84% of 340,000 active. B-score at 10 µM. FluxOR fluorescence; hits give low values;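 active = B-score under library mean minus 4 SD, starting fluorescence ratio at most library mean plus 5 SD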;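 note: more negative B-score means stronger inhibition of thallium flux through KCNK3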
KCNK9 block: KCNK9 potassium channel inhibitors, primary screen, HEK293 cells, thallium flux | Potassium channel subfamily K member 9 (Homo sapiens), Q9NPC2 | FluxOR thallium flux fluorescence; hits give low values | B-score at 10 µM | 1.2% of 310,000 active;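 active = ratio B-score over 3 SD below the library mean, with starting fluorescence within 5 SD of its mean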;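 note: negative B-score means less thallium flux so channel inhibition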
hERG rescue: hERG rescue from dofetilide block, primary screen, cell-based, CHO-hERG, FluxOR thallium flux, dofetilide IC70 | activation (rescue from dofetilide block), less the hit threshold, % at 10 µM | AID 1511, 2009 | dofetilide IC70 present | 0.51% of 310,000 active;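 active = activation above the mean of controls blocked by dofetilide plus 5 SD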;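 note: thallium influx through hERG after potassium depolarization seen as dye fluorescence rise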
Kir21 inh: inhibitors of mouse Kir2.1 inward-rectifier potassium channel | Inward rectifier potassium channel 2 (Mus musculus), P35561 | HEK293-Kir2.1, FluxOR thallium flux fluorescence; hits give low values | B-score at 10 µM | 0.85% of 310,000 active | AID 1672, 2009;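 active = fluorescence ratio B-score at or below minus 3 SD of library scores, with starting-brightness B-score within 2 SD, cut at about -4.2 in these data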;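 note: channel flux triggered by added potassium and thallium sulfate stimulus; B-score of peak minus minimum fluorescence over baseline after thallium stimulus; more negative B-score means stronger Kir2.1 block with less thallium influx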
Target sequence (P35561 whole entry, looked up): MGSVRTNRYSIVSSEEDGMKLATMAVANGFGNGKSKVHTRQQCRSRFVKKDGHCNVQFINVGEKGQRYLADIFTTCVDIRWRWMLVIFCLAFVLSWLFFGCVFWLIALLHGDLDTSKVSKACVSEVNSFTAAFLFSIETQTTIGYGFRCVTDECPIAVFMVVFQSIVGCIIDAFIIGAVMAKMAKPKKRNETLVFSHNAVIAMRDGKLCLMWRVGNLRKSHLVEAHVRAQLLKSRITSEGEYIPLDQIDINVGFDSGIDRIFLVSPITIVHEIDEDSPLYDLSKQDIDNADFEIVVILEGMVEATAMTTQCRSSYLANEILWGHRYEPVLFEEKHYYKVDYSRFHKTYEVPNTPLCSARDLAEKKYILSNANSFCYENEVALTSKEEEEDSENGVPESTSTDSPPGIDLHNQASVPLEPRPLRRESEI
* = called active by the depositor.

`CCOC(=O)C1=C(C)NC(C)=C(C(=O)OCC)C1c1ccccc1/C=C/C(=O)OC(C)(C)C` gave KCNQ1 block 8*, KCNQ1 act inactive, KCNK9 block inactive, hERG rescue -10.1 and Kir21 inh 0.27.
C=CCNc1nc(Nc2ccc([N+](=O)[O-])cc2)nc(N2CCCC2)n1 was read as KCNQ1 block 8*, KCNQ1 act inactive, KCNK3 block inactive, KCNK9 block inactive, hERG rescue -20.0 and Kir21 inh 0.18.
Cc1nn(-c2ccccc2)c(C)c1/C=N/NC(=O)c1cccs1 was read as KCNQ1 block inactive, KCNQ1 act inactive, KCNK3 block inactive, KCNK9 block -7.82*, hERG rescue -7.2 and Kir21 inh -0.22.
`CCN1CCN(c2cc(N3CCN(C(=O)c4ccco4)CC3)c3c4c(onc24)-c2ccccc2C3=O)CC1` gave KCNQ1 block 8*, KCNQ1 act inactive, KCNK3 block inactive, KCNK9 block inactive, hERG rescue -10.4 and Kir21 inh -1.88.
Screening OC(CNCCc1ccc(C(F)(F)F)cc1)COc1cccc2ccccc12 (stereo unspecified) returned KCNQ1 block inactive, KCNQ1 act inactive, KCNK3 block inactive, KCNK9 block inactive, hERG rescue 5.3* and Kir21 inh -8.02*.
`CN(C)c1ccc(C(C(=O)NCc2ccccc2)N(Cc2cccnc2)C(=O)c2snc(C(N)=O)c2N)cc1` (stereo unspecified) gave KCNQ1 block 8*, KCNQ1 act inactive, KCNK3 block inactive, KCNK9 block inactive, hERG rescue -9.2 and Kir21 inh -0.82.
Screening COc1ccc(C)cc1S(=O)(=O)N(C)CC(=O)N1CCCC1 returned KCNQ1 block inactive, KCNQ1 act inactive, KCNK3 block inactive, KCNK9 block inactive, hERG rescue -3.5 and Kir21 inh 1.45.
CCN(Cc1ccccc1)C(=O)c1ccc(C(=O)N(CC)Cc2ccccc2)cc1 was read as KCNQ1 block inactive, KCNQ1 act inactive, KCNK3 block inactive, KCNK9 block inactive, hERG rescue -9.3 and Kir21 inh -1.5.
For Cc1cc(C)c(NS(=O)(=O)c2ccc(NC(=O)/C=C/C(=O)O)cc2)c(C)c1 the results were KCNQ1 block inactive, KCNQ1 act inactive, KCNK9 block inactive, hERG rescue -0.3 and Kir21 inh 1.03.
`O=C(NCc1ccco1)C12CC3CC(CC(C3)C1)C2` gave KCNQ1 block inactive, KCNQ1 act inactive, KCNK3 block inactive, KCNK9 block inactive, hERG rescue 0.0 and Kir21 inh -0.02.
CCOC(=O)c1c(NC(=O)CSc2nnnn2-c2ccc3c(c2)OCO3)sc(C)c1C was read as KCNQ1 block inactive, KCNQ1 act inactive, KCNK3 block inactive, KCNK9 block inactive, hERG rescue -5.5 and Kir21 inh 0.24.
`Cc1cc(O)cc2c1C(=O)/C(=C/c1ccco1)O2` gave KCNQ1 block 11*, KCNQ1 act inactive, KCNK3 block inactive, KCNK9 block inactive, hERG rescue -11.4 and Kir21 inh -5.98.
`Cc1ccc(F)c([C@H]2[C@@H]3C=CCC[C@@]3(C)C(=O)N2Cc2ccccc2)c1` gave KCNQ1 block 8*, KCNQ1 act inactive, KCNK3 block inactive, KCNK9 block inactive, hERG rescue -6.4 and Kir21 inh -1.17.
COc1cccc(Nc2nc(N)c([N+](=O)[O-])c(N3CCOCC3)n2)c1 was read as KCNQ1 block inactive, KCNQ1 act inactive, KCNK3 block inactive, KCNK9 block inactive, hERG rescue -4.9 and Kir21 inh 0.7.
`COc1ccc(CCN=C(NS(=O)(=O)c2ccccc2)c2ccccc2)cc1OC` gave KCNQ1 block inactive, KCNQ1 act inactive, KCNK3 block inactive, KCNK9 block inactive, hERG rescue 12.3* and Kir21 inh 0.59.
